{"source": "the RNAGym collection of RNA variant scans (doi:10.1126/science.aae0568)", "parents": {"B1": {"name": "tRNA (parent)", "chain": "GUUCCGUUGGCGUAAUGGUAACGCGUCUCCCUCCUAAGGAGAAGACUGCGGGUUCGAGUCCCGUACGGAACG"}}, "note": "Variants at the floor of the assay were thinned out."}
{"variants_of": "B1", "experiment": "yeast fitness relative to wild type (ratio to wild type); higher = fitter; tRNA-Arg(CCU), competitive growth, 37 C, YPD", "method_in_brief": "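Gene amplicons from the start population and from each of six end populations were read by 100-nucleotide paired-end sequencing. Those end populations came from pooled Saccharomyces cerevisiae strains carrying tRNA-Arg(CCU) gene variants at the native locus, competed in YPD at 37°C for 24 hours. Fitness relative to wild type was worked out from changes in genotype frequencies. Genotypes needed ≥ 100 starting reads, and estimates < 0.5 were set to 0.5.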"}
{"variant": "GUUCGGUUGGCGUAAUGGUAACGCGUCUCCCUCCUACGGAGAAGACUGCGCGUUCGGGUCCCGUACGGAACG", "yeast fitness": 0.598}
{"variant": "GUUCGGUUGGCGUAAUGGUAACGCGUCUCCCUCCUACGGAGAAGACUGCGGGUUCGAGUCUCGUACGGAACG", "yeast fitness": "≤ 0.5"}
{"variant": "GUUCGGUUGGCGUAAUGGUAGUGCGUCUCCCUCCUAAGGAGAAGACUGCGGGUUCGAGUCCCGUACGGAACG", "yeast fitness": 0.689}
{"variant": "GUUCGGUUGGCGUAAUGGUAACGCGUCUCCCUCCUACAGAGAAGACUGCGGGUUCGAGUGCCGUACGGAACG", "yeast fitness": "≤ 0.5"}
{"variant": "GUUCGGUUGGCGUAAUGGUAACGCGUCUCCCUCCUCAGGACAAGACUGCGGGUUCGAGUCCCGUACGGAACG", "yeast fitness": "≤ 0.5"}
{"variant": "GUUCGGUUGGCGUAAUGGUAACGCGUCUCCCUCCUUAGGAGAAGACUGCGGGUUCGAGUCCCGUACAGAACG", "yeast fitness": 0.571}
{"variant": "GUUCGGUUGGCGUAAUGGUAUCGCGUCUCCCUCCUAAGGAGAAGACUGCGGGUUUGAGUCCCGUACGGAACG", "yeast fitness": 0.6}
{"variant": "GUUCGGUUGGCGUAAUGGUAGCGCGUCCCCCCCCUAAGGAGAAGACUGCGGGUUCGAGUCCCGUUCGAAACG", "yeast fitness": "≤ 0.5"}
{"variant": "GUUCGGUUGGCGUAAUGGUAGCGCGUCUCCCCCCUAAGGAGAAGACUGCGGGUUCGAGUCCCGUACGGAACG", "yeast fitness": 0.63}
{"variant": "GUUCGGUUGGCGUAAUGGUAACGCGUCUCCCUCCUUAGGAGAAGACUGCGGCUUCGAGUCCCGUACUGUACG", "yeast fitness": "≤ 0.5"}
{"variant": "GUUCGGUUGGCGUAAUGGUAACGCGUCUCCCUCCUACAGAGAAGACUGCGGGUUCGAGUCCCGUACGGAACG", "yeast fitness": 0.562}
{"variant": "GUUCGGUUGGCGUAAUGGUAACGCGUCUCCCUCCUGAGGAGAUGACUGCGGGUUCGAGUCCCGUACGGCACG", "yeast fitness": 0.655}
{"variant": "GUUCGGUUGGCGUAAUGGUAGCGCGCGUCCCUCCUAAGGAGAAGACUCCGGGUUCGAGUCCCGUACAGAACG", "yeast fitness": 0.531}
{"variant": "GUUCGGUUGGCGUAAUGGUAACGCGUCUCCCUCCUUAGGAGAAGACUGCGGGUUCGAGUCCUGUACGGAACG", "yeast fitness": "≤ 0.5"}
{"variant": "GUUCGGUUGGCGUAAUGGUAUCGCGUCUCCCUUCUAAGGAGAAGACUGCAGGUUCGAGUCCCGUACGGAACG", "yeast fitness": 0.835}
{"variant": "GUUCGGUUGGCGUAAUGGUACCGCGUCUCCCUCCUAAGAAGAAGACUGCGGGUUCGAGUCCCGUACGGAACG", "yeast fitness": "≤ 0.5"}
{"variant": "GUUCGGUUGGCGUAAUGGUAGCGCGUCUCCCUCCUAAGGAGAAGUCUGCGGGUUCAAGUCCCGUACGGAACG", "yeast fitness": 0.753}
{"variant": "GUUCGGUUGGCGUAAUGGUAGCGCGUGUCCCUCGUAAGGAGACGAGUGCGGGUUCGAGUCCCGUACGGAGCG", "yeast fitness": 0.561}
{"variant": "GUUCGGUUGGCGUAAUGGUAACGCGUCUCCCUCCUACGGAGAAGACUGCGAGCUCGAGUCCAGUACGGAACG", "yeast fitness": "≤ 0.5"}
{"variant": "GUUCGGUUGGCGUAAUGGUAGCGCGUCUCCCUCCUAAGGAGAAGACUGCGGGUUCGAGUCCUGUACGGAACG", "yeast fitness": 0.677}
{"variant": "GUUCGGUUGGCGUAAUGGUAUCGCGUCUCCCUCCUAAGGAGAAGACUGUGGGUUCGAGUCCCGUACGGAACG", "yeast fitness": "≤ 0.5"}
{"variant": "GUUCGGUUGGCGUAAUGGUAACGCGUCUCCCUCCUGAGGAGAAGACUGCGGGUUCGAGUCCCGUACGCAACG", "yeast fitness": 0.596}
{"variant": "GUUCGGUUGGCGUAAUGGUAACGCGUCUCCCUCCUGAGGAGAAGACUGCGGGUUCGAGUCCCGUACGUAACG", "yeast fitness": 0.525}
{"variant": "GUUCGGUUGGCGUAAUGGUAACGCGUCUCCCUCCUACGGAGAAGACUGCGGGUUCGAGUCCCGUACGGAACG", "yeast fitness": 0.731}
{"variant": "GUUCGGUUGGCGUAAUGGUAACGCGUCUCCCUCCUUAGGAGAAGACUGCGGGUUCGAGUCUCGUCCAAAACG", "yeast fitness": "≤ 0.5"}
{"variant": "GUUCGGUUGGCGUAAUGGUAGCGCGUCUCCCCCCUAAGGAGAAGACUGCGGGUUCGAGUCCUGUUCGAAACG", "yeast fitness": "≤ 0.5"}
{"variant": "GUUCGGUUGGCGUAAUGGUAUCGCGUCUUCCUCCUAUGGAGAGGACUGCGGGUUCGAGUCCCGUAGGGAACG", "yeast fitness": "≤ 0.5"}
{"variant": "GUUCGGUUGGCGUAAUGGUAACGCGUCUCCCUCCUGAGGCGAAGACUGCGGGUUCGAGUCCCGUACGGAACG", "yeast fitness": 0.683}
{"variant": "GUUCGGUUGGCGUAAUGGUAUCGCGUCUACCUCCUAAGGAGAAGACUGCGGGUUCGAGUCCCGUACGGAACG", "yeast fitness": 0.631}
{"variant": "GUUCGGUUGGCGUAAUGGUAACGCGUCUCCCUCCUACGGAGAAGACUGCGGGUUCGAGUCCCGUACGGCACG", "yeast fitness": 0.511}
{"variant": "GUUCGGUUGGCGUAAUGGUAGCGCGUCUCCCUCCUAAGGAGAAGACUGCGGGUUCGAGUCCCGCACGGAACG", "yeast fitness": 0.723}
{"variant": "GUUCGGUUGGCGUAAUGGUAGCGCGUCUCCCUCCUAAGGAGAAGACUGCGGGUUCGAGACCCGUACGGCCCG", "yeast fitness": "≤ 0.5"}
{"variant": "GUUCGGUUGGCGUAAUGGUAACGCGUCUCCCUCCUUAGGAGAAGACUGCGGGUCCGAGUCCCGUACGGAACG", "yeast fitness": "≤ 0.5"}
{"variant": "GUUCGGUUGGCGUAAUGGUAACGCGUCUCCCUCCUUAGGAGAAGACUGCGGGUUCGAGUCCCGUACGGAACG", "yeast fitness": 0.583}
{"variant": "GUUCGGUUGGCGUAAUGGUAACGCGUCUCCCUCCUCAGGAGAAGACUGCGGGUUCGAGUCCCGUACGGAACG", "yeast fitness": 0.772}
{"variant": "GUUCGGUUGGCGUAAUGGUAACGCGUCUCCCUCCUGAGGAGAAGACUGCGGGUUCGAGUCCCGUACGGAACG", "yeast fitness": 1.01}
{"variant": "GUUCGGUUGGCGUAAUGGUAGCGCGUCUCUCUCCUAAGGUGAAGACUGCGGGUUCGAGUCCCGUACGGAACG", "yeast fitness": "≤ 0.5"}
{"variant": "GUUCGGUUGGCGUAAUGGUAACGCGUCUCCCUCCUGAGGAGAAGGCUGCGCGUUCGAGUCACGUACGGAACG", "yeast fitness": "≤ 0.5"}
